# Assay results taken from ChEMBL document CHEMBL4312015, “Design, synthesis and 3D-QSAR analysis of novel thiopyranopyrimidine derivatives as potential antitumor agents inhibiting A549 and Hela cancer cells” (Eur J Med Chem, 2020).
# Experiments:
# A549 = assay: Antiproliferative activity against human A549 cells assessed as inhibition of cell growth after 72 hrs by MTT assay; type: functional, cell-based; details: A549, 72 h
# Summary of the method: (§1)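 Cell lines from the Chinese Academy of Sciences cell collection, grown in 96-well plates with a range of compound concentrations for 72 h. Viability read by MTT, with AZD9291 as positive control. IC50 values are averages of three determinations per the methods section; table footnotes state an average of two separate determinations.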
# HeLa = assay: Antiproliferative activity against human HeLa cells assessed as inhibition of cell growth after 72 hrs by MTT assay; type: functional, cell-based; summary of the method: as §1
# [1] = target: Epidermal growth factor receptor (Homo sapiens, UniProt P00533, L858R/T790M); assay: Inhibition of EGFR T790M/L858R double mutant (unknown origin) using biotin as substrate in presence of ATP by mobility shift assay based ELISA
# [2] = target: Epidermal growth factor receptor (Homo sapiens, UniProt P00533); assay: Inhibition of wildtype EGFR (unknown origin) using biotin as substrate in presence of ATP by mobility shift assay based ELISA
# Homo sapiens = species on record: Homo sapiens; assay: Selectivity ratio of IC50 for wildtype EGFR (unknown origin) to IC50 for EGFR T790M/L858R double mutant (unknown origin) by mobility shift assay based ELISA
# NCI-H1975 [3] = assay: Antiproliferative activity human NCI-H1975 cells harboring EGFR T790M/L858R double mutant assessed as inhibition of cell growth at 10 uM after 72 hrs by MTT assay relative to control; type: functional; details: NCI-H1975, 72 h
# Summary of the method: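 H1975 cells exposed to compound at a single 10 uM concentration. Growth inhibition rate read by MTT after 72 h in 96-well plates, with AZD9291 as positive control. Values are an average of two separate determinations.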
# NCI-H1975 [4] = assay: Antiproliferative activity against human NCI-H1975 cells harboring EGFR T790M/L858R double mutant assessed as inhibition of cell growth after 72 hrs by MTT assay; type: functional, cell-based; details: NCI-H1975, 72 h; summary of the method: as §1
# Chain of Epidermal growth factor receptor (Homo sapiens, UniProt P00533) (P00533 whole entry): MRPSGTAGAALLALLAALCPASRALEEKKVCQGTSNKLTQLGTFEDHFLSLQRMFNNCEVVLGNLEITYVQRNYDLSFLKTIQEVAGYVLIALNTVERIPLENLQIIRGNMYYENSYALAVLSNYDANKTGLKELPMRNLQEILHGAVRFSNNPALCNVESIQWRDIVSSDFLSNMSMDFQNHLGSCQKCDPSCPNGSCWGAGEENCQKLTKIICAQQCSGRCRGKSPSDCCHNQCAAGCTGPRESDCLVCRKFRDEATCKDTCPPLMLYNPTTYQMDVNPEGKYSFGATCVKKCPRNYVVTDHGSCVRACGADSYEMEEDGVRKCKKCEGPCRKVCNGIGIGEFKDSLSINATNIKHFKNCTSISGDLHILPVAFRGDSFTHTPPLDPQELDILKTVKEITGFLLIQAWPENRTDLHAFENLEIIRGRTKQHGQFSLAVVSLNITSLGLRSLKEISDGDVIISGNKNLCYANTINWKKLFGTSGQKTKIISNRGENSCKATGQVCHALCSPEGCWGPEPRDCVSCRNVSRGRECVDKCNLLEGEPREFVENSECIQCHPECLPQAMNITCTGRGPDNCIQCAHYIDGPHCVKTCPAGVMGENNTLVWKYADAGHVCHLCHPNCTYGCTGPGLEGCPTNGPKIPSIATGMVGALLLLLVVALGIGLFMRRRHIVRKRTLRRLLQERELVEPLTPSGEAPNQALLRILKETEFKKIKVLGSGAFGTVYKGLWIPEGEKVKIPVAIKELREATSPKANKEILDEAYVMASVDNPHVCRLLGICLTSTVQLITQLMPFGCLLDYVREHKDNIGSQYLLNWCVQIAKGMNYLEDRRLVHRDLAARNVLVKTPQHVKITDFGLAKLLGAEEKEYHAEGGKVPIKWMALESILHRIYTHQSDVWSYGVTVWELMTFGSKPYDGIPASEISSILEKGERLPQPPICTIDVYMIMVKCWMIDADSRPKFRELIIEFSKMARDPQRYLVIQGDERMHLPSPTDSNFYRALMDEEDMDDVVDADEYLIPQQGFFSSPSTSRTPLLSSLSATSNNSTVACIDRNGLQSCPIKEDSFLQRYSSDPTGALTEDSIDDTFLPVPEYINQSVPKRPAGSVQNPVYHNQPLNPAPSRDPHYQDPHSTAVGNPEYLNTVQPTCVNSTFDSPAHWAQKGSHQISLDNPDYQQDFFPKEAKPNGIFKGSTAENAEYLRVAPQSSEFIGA
# Chain of Epidermal growth factor receptor (Homo sapiens, UniProt P00533, L858R/T790M) (P00533 25-1210 T790M/L858R limits assumed): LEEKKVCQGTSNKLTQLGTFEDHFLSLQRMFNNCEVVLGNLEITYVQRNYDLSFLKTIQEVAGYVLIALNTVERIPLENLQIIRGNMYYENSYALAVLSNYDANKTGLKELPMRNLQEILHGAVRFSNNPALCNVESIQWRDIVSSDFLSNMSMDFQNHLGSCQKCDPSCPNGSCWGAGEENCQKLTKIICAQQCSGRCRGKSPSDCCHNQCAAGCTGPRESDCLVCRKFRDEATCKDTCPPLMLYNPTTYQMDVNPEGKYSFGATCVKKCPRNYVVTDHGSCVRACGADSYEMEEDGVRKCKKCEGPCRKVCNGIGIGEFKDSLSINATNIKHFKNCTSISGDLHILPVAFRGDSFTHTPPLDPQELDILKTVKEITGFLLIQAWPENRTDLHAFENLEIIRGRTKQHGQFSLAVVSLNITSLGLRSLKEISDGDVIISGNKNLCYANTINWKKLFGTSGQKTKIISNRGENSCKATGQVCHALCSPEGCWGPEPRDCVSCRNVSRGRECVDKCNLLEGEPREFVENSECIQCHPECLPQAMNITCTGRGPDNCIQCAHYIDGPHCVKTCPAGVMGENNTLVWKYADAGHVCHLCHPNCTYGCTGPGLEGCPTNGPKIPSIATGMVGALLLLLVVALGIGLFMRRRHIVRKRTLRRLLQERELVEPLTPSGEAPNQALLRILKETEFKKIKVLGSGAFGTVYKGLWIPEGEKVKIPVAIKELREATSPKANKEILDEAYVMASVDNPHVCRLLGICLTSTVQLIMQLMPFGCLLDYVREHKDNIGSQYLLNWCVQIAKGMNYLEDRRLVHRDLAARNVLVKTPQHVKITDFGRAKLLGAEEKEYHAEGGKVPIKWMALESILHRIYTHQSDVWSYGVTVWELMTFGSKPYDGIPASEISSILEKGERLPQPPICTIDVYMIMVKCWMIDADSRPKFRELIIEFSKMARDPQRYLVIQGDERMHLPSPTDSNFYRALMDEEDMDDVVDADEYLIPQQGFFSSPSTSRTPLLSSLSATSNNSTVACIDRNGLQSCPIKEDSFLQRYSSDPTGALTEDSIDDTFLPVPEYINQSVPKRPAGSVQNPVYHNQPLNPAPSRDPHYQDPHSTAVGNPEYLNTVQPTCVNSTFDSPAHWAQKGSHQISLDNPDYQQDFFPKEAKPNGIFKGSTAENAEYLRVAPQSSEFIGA
IC50 (A549) [nM],IC50 (HeLa; read-out: IC50) [nM],IC50 (HeLa; read-out: pIC50 (converted)) [nM],IC50 [1] [nM],IC50 [2] [nM],Ratio IC50 (Homo sapiens),IC50 (NCI-H1975 [4]) [nM],Structure (SMILES),inhibition at 10 µM (NCI-H1975 [3]) [%]
1350,5220,5220,–,–,–,–,CC/C=C\C(=O)Nc1cc(Nc2nc3c(c(-c4cn(C)c5ccccc45)n2)CS(=O)(=O)CC3)c(OC)cc1N(C)CCN(C)C,–
5830,7100,7100,–,–,–,–,CC/C=C\C(=O)Nc1cc(Nc2nc3c(c(-c4cn(C)c5ccc(F)cc45)n2)CS(=O)(=O)CC3)c(OC)cc1N(C)CCN(C)C,–
6860,1650,1650,–,–,–,–,C/C=C\C(=O)Nc1cc(Nc2nc3c(c(-c4cn(C)c5ccccc45)n2)CSCC3)c(OC)cc1N(C)CCN(C)C,–
4540,728,728,–,–,–,–,C=CC(=O)Nc1cc(Nc2nc3c(c(-c4cn(C)c5ccc(F)cc45)n2)CSCC3)c(OC)cc1N(C)CCN(C)C,–
4640,175,175,–,–,–,–,C=CC(=O)Nc1cc(Nc2nc3c(c(-c4cn(C)c5ccc(F)cc45)n2)CS(=O)(=O)CC3)c(OC)cc1N(C)CCN(C)C,–
1450,839,840,1130,> 2000,> 1.8,–,CC/C=C\C(=O)Nc1cc(Nc2nc3c(c(-c4cn(C)c5ccc(F)cc45)n2)CSCC3)c(OC)cc1N(C)CCN(C)C,–
8680,115,115,–,–,–,–,C=CC(=O)Nc1cc(Nc2nc3c(c(-c4cn(C)c5ccccc45)n2)CS(=O)(=O)CC3)c(OC)cc1N(C)CCN(C)C,–
506,1300,1300,35,511,14.6,–,C=CC(=O)Nc1cc(Nc2nc3c(c(-c4cn(C)c5ccccc45)n2)CSCC3)c(OC)cc1N(C)CCN(C)C,55.6
881,205,205,990,104,1.1,4230,C=C(Cl)C(=O)Nc1cc(Nc2nc3c(c(-c4cn(C)c5ccccc45)n2)CS(=O)(=O)CC3)c(OC)cc1N(C)CCN(C)C,99
2140,5920,5920,> 2000,201,–,–,COc1cc(N(C)CCN(C)C)c(NC(=O)C=C(C)C)cc1Nc1nc2c(c(-c3cn(C)c4ccc(F)cc34)n1)CS(=O)(=O)CC2,–
5190,966,966,–,–,–,–,CCC/C=C\C(=O)Nc1cc(Nc2nc3c(c(-c4cn(C)c5ccc(F)cc45)n2)CSCC3)c(OC)cc1N(C)CCN(C)C,–
7570,2330,2330,–,–,–,–,CCC/C=C\C(=O)Nc1cc(Nc2nc3c(c(-c4cn(C)c5ccc(F)cc45)n2)CS(=O)(=O)CC3)c(OC)cc1N(C)CCN(C)C,–
5310,275,275,–,–,–,–,C/C=C\C(=O)Nc1cc(Nc2nc3c(c(-c4cn(C)c5ccc(F)cc45)n2)CSCC3)c(OC)cc1N(C)CCN(C)C,–
1150,1330,1330,1690,> 2000,> 1.2,–,COc1cc(N(C)CCN(C)C)c(NC(=O)/C=C\C(C)C)cc1Nc1nc2c(c(-c3cn(C)c4ccc(F)cc34)n1)CSCC2,99.7
